Assay results reported in publication PMC3445775 (Hepatology (Baltimore, Md.), 2012).
“Also recorded” adds a separate entry of the source. Values belong to the compound of their own block, whether it stands above or below them.

Legend:
human FATP5 = target: T1, human FATP5 (Homo sapiens, UniProt Q9Y2P5); type: cell-based
T1 sequence (Q9Y2P5 1-690): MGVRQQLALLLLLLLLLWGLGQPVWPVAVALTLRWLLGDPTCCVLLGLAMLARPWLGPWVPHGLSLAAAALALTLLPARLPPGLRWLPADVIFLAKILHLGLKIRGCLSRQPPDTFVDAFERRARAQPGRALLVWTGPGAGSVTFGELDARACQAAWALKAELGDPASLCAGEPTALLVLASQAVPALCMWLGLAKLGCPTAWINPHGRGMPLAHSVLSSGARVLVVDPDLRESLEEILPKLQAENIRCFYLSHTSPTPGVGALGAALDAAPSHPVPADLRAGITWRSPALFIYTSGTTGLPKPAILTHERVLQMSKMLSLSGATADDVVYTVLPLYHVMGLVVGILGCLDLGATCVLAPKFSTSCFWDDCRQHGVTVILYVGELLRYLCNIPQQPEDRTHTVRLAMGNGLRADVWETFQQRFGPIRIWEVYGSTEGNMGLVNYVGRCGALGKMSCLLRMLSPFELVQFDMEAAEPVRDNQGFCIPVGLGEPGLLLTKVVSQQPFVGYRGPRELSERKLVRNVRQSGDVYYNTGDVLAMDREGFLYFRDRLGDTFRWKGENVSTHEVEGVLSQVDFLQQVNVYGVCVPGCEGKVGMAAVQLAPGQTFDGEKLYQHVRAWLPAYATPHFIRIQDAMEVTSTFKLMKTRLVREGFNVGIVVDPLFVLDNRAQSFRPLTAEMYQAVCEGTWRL
In short: (§1)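 HEK-293 cells stably expressing human FATP4, FATP2 or FATP5 were maintained in DMEM/10% FBS with 1 mg/ml G418. Cells were plated at 30,000–50,000/well overnight to 50–70% confluency. They were preincubated 30 min (5% CO2) with test compound, diluted from DMSO stock into HBSS with 20 mM HEPES, 4.5 g/L glucose and 0.1% fatty-acid-free BSA. Compound in quencher mix containing 2 μM C1-BODIPY-C12 was then added. Fluorescence (ex 488/em 515 nm, bottom read) was recorded every 2 min for 2 h, and uptake velocities were derived by linear regression.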

human FATP2 = human FATP2 (Homo sapiens, UniProt O14975); type: cell-based
In short: as §1

hsFATP4 = hsFATP4 (Homo sapiens, UniProt Q6P1M0); assay: Quencher-based LCFA uptake assay, FATP4 expressing 293 cells; type: cell-based; details: result in words
In short: as §1

FATP5 and FATP2 = assay: Inhibition reversibility assay; type: cell-based, human; details: 30 min treatment followed by brief washes with PBS
293 cells = assay: XTT toxicity assay, stable 293 cell lines; type: cell-based, human; details: 48 hours
In short: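 Stable 293 cells in DMEM/FBS were incubated overnight in 5% CO2. The indicated test compound or DMSO control was added, and after a further 48 h viability was measured with an XTT kit per the manufacturer's instructions.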

[1] = tested on: primary mouse hepatocytes from C57Bl/6 animals; assay: Quencher based LCFA uptake assay, wild-type mouse primary hepatocytes; type: cell-based
[2] = tested on: primary hepatocytes from FATP5-null animals; assay: Quencher based LCFA uptake assay, FATP5-null mouse primary hepatocytes; type: cell-based; details: FATP5 KO
In short: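 Primary hepatocytes from FATP5-null mice were isolated by portal-vein perfusion and collagenase digestion. Viability was checked by trypan blue, and cells were plated on collagen (150,000 cells/well) in DMEM/FBS with insulin-transferrin-selenium overnight. Test compound from DMSO stock in HBSS (20 mM HEPES, 4.5 g/L glucose, 0.1% fatty-acid-free BSA) was applied for 30 min. It was replaced by the same compound in quencher mix with 2 μM C1-BODIPY-C12. Bottom-read fluorescence (ex 488/em 515 nm) was taken every 2 min for 2 h, and velocities were obtained by linear regression.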

[3] = tested on: primary mouse hepatocytes; assay: XTT viability of primary mouse hepatocytes; type: cell-based; details: 48 hour treatment
[4] = tested on: Mouse primary hepatocytes; assay: Uptake assay of radiolabeled compounds, primary hepatocytes; type: cell-based; details: 5 μM DCA
hepatic LCFA uptake = assay: Non-radioactive in vivo hepatic LCFA uptake assay; design: species or system mouse
[5] = tested on: hepatic triglyceride accumulation; assay: Chronic bile acid injection during high-fat diet; type: in vivo, mouse; details: 3.2 mg/kg s.c. daily
In short: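 Individually housed mice on a high-fat diet (60% calories from fat) received daily s.c. injections of test compound, 3.2 mg/kg in 20 μl DMSO, above the right hip for 47 days. Controls received DMSO vehicle. Mice were fasted 4 h and euthanised with CO2, and injection sites were checked for precipitate. Liver lysates were assayed for protein (BCA) and TAG.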

hepatic TAG content = assay: 7 week bile acid supplemented high-fat diet feeding; type: in vivo, mouse
[6] = tested on: acute liver LCFA absorption; assay: 1 week DCA/high-fat food feeding pilot; type: in vivo, mouse
[7] = tested on: intestinal fatty acid absorption; assay: Non-radioactive intestinal in vivo LCFA absorption assay; design: species or system mouse; details: gavage of olive oil/BODIPY-FFA with 0.05% DCA
In short: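 Mice were gavaged with 200 μl of olive oil/20 μM BODIPY-FFA containing 0% or 0.05% bile acid. Blood was drawn at 0, 30, 60, 120 and 240 min after gavage, and serum fluorescence at 515 nm was read on a plate reader.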

TGR5 = details: ref [33], [34]; cited from earlier work
[8] = tested on: primary human hepatocytes; assay: FACS-based LCFA uptake assay, primary human hepatocytes; type: cell-based; details: 10 or 100 μM, viable cells
In short: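 Suspended primary human hepatocytes were pretreated with test compound at 10 or 100 μM in DMEM (37°C, 5% CO2, 30 min). C1-BODIPY-C12 bound to 0.1% BSA was then added to a final 2 μM for 30 min at 37°C. Uptake was stopped on ice, and cells were centrifuged at 4°C and resuspended in cold PBS. Propidium iodide was added, and mean BODIPY fluorescence of 5000 viable PI-negative cells was taken from histogram plots.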

[9] = oral administration of UDCA; ref [41]; cited from earlier work
NASH = details: cited from earlier work
[10] = 0.5mg/g in high fat food, 7 weeks

Chain of hsFATP4 (Q6P1M0 whole entry): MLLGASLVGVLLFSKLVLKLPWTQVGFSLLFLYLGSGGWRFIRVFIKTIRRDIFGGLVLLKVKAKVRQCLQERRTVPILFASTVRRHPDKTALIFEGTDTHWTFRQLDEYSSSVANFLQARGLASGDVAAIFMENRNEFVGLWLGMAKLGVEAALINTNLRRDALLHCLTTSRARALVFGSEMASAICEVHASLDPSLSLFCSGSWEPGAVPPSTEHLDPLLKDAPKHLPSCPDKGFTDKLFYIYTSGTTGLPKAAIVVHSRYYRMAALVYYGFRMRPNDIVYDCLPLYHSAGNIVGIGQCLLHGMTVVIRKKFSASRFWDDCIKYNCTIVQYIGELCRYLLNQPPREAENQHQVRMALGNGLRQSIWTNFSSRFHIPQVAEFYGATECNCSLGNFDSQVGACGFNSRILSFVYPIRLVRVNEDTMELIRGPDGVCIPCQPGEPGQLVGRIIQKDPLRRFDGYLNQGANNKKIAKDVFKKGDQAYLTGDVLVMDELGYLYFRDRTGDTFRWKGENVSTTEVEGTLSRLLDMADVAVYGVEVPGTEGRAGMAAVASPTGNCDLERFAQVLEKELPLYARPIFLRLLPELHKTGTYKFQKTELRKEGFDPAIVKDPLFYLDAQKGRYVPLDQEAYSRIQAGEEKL

IC50 (human FATP5): 0.19 µM | IC50 (human FATP2): 5 µM | inhibition of LCFA uptake by FATP5-null primary hepatocytes [2]: abolished
Structure (SMILES): C[C@H](CCC(=O)O)[C@H]1CC[C@H]2[C@@H]3CC[C@@H]4C[C@H](O)CC[C@]4(C)[C@H]3C[C@H](O)[C@]12C [DCA, deoxycholic acid]
inhibition of FATP4 LCFA uptake (hsFATP4): neither DCA, UDCA, nor LCA inhibited; also recorded: No inhibition | Reversible Inhibition (FATP5 and FATP2): reversible and Yes | toxicity (XTT assay) (293 cells): did not display any cytotoxicity | inhibition of LCFA uptake by primary mouse hepatocytes [1]: inhibited hepatocyte LCFA uptake significantly | cytotoxicity to primary mouse hepatocytes (XTT) [3]: not associated with toxicity | uptake of 2-deoxy-D-[3H]glucose/glucose mix [4]: without affecting uptake | uptake of radiolabeled fatty acids ([4]; 20 μM fatty acid): inhibit the uptake of a wide range of fatty acids | effect on in vivo hepatic LCFA uptake in FATP5 KO (hepatic LCFA uptake; FATP5 KO mice, 6.4mg/kg): abolished | effect on in vivo hepatic LCFA uptake (hepatic LCFA uptake; WT mice, acute injection): inhibitory effect was observed | acute reduction of hepatic LCFA uptake (hepatic LCFA uptake; in vivo, DCA injections): 31% | body weight ([5]; 47 days): nor did it affect food consumption or body weight | food consumption ([5]; 47 days): nor did it affect food consumption or body weight | respiration ([5]; 47 days): neither triggered an increase in respiration | reduction in the triglyceride content of the liver ([5]; 47 days, WT): 68% | triglyceride content of the liver ([5]; 47 days, WT, vehicle 6.6): 2.1 mg TAG/g protein | liver TAG in FATP5-null animals ([5]; FATP5-null): did not cause a further reduction in liver TAG | body weight (hepatic TAG content; [10]): Neither DCA nor LCA feeding resulted in changes | caloric output over a 36h period (hepatic TAG content; [10]): Neither DCA nor LCA feeding resulted in changes | food intake (hepatic TAG content; [10]): Neither DCA nor LCA feeding resulted in changes | respiratory rate (hepatic TAG content; [10]): Neither DCA nor LCA feeding resulted in changes | lipid droplets in BODIPY-stained liver sections (hepatic TAG content; 0.05% DCA in high-fat diet): markedly reduced lipid droplets | hepatotoxicity or fibrosis (ALT/AST assays, liver morphology) (hepatic TAG content; 0.05% DCA in high-fat diet, 49 days): did not lead to hepatotoxicity or fibrosis | reduction in hepatic TAG content (hepatic TAG content; 0.05% in high-fat diet, 7 weeks): approximately 50% | acute liver LCFA absorption ([6]; DCA 0 to 0.2% in high-fat food): dose dependent reduction | circulating liver enzymes (serum AST) ([6]; DCA 0 to 0.2% in high-fat food): without causing a detectable increase | circulating lipids in the form of TAG and cholesterol ([6]; dietary DCA 0.03%-0.4%): unchanged | intestinal fatty acid absorption (labeled fatty acid in the circulation) [7]: not suppressed; also recorded: no significant effect | TGR5 activation (TGR5): activate TGR5 equally

Structure (SMILES): C[C@H](CCC(=O)O)[C@H]1CC[C@H]2[C@@H]3[C@@H](O)C[C@@H]4C[C@H](O)CC[C@]4(C)[C@H]3CC[C@]12C [UDCA, ursodeoxycholic acid, reference compound]
IC50 (human FATP5): 5 µM | inhibition of FATP4 LCFA uptake (hsFATP4): neither DCA, UDCA, nor LCA inhibited; also recorded: No inhibition | Reversible Inhibition (FATP5 and FATP2): Yes | inhibition of LCFA uptake by primary human hepatocytes [8]: inhibited LCFA uptake | inhibition of LCFA uptake by primary mouse hepatocytes [1]: inhibited LCFA uptake | inhibition of LCFA uptake by FATP5-null primary hepatocytes [2]: failed to inhibited LCFA uptake | cytotoxicity to primary mouse hepatocytes (XTT) [3]: without any detectable cytotoxic effects | circulating UDCA levels [9]: over 17 μM | effect on hepatosteatosis and NASH versus placebo (NASH; 13–15 mg/kg/day over 2 years, 166 patients, ref [43]): did not produce an effective result as compared to placebo | overall histology (NASH; 23–28 mg/kg/day for 18 months, 185 NASH patients, ref [44]): failed to improve the overall histology
